Assay outcomes as filed in PubChem BioAssay.
CaV13 ICDI inh – Disruptors of the CACNA1D IQ motif to Ca2+-dependent inactivation inhibitor domain association, primary screening, Förster resonance energy transfer in intact living …. HEK cells, CFP/YFP FRET ICDI-IQ, plate reader, 10 min; percent FRET-ratio fall versus neutral wells. inhibition, % at 12.3 µM. actives 0.098% (n = 340,000). AID 743397;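 active means mean replicate inhibition of at least 30% and at least 1% of replicates passing that level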;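 further: 0% = median of the neutral control wells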
CAL PDZ FP-1 – human CAL PDZ-peptide interaction inhibition; Q9HD26; purified CAL PDZ, TMR-peptide fluorescence polarization, 1 h; inhibition, % at 20 µM; actives 0.02% (n = 330,000);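 active means highest replicate inhibition of at least 40%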;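 further: plate controls were DMSO neutral control wells for no effect and unlabeled competitor peptide control wells for full effect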
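Test system: purified CerCALP PDZ construct; Compound dosing: one concentration, 20 µM compound; Also added: TMR-labelled reporter peptide T*-PRC34 bound in PDZ groove; Read-out: inhibition from polarization loss; Controls: unlabelled peptide and DMSO controls; Signal: FP readout, S and P plane fluorescence; Incubation: 1 h at RT.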
ARNT TACC3 PPI – disruptors of human ARNT/TACC3 interaction; Q9Y6A5; AlphaScreen His-ARNT PAS-B/GST-TACC3 binding, luminescence; TACC3 fragment carries E629A point mutation; inhibition, % at 9.99 µM; actives 0.66% (n = 390,000); AID 623870;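 active means mean inhibition of replicates at least 50% and at least half of replicates each reaching 50%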;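 further: 0% = complete ARNT plus TACC3 wells and 100% = ARNT alone without TACC3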
CAL PDZ FP-2 – blocks peptide binding to the human CAL PDZ domain. actives 0.92% (n = 300,000). Q9HD26. inhibition, % at 24.9 µM. purified CAL PDZ, TMR-peptide fluorescence polarization, 1 h;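 active means mean inhibition of at least 30% with at least half of replicates also reaching 30%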;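 further: 0% = DMSO neutral control and 100% = excess unlabeled competitor peptide PRC23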
* = called active by the depositor; / = not tested or not shown; + = active, no number. Only some compounds are listed: those with a hit (about 1.2% of all), similar ones and a draw of the others.

SMILES	CaV13 ICDI inh	CAL PDZ FP-1	ARNT TACC3 PPI	CAL PDZ FP-2
COc1ccccc1NC(=O)CSc1nn2c(=O)c(C)nnc2s1	-5	-2	/	1
O=C(C1CC(=O)N(c2ccc3c(c2)OCCO3)C1)N1CCN(S(=O)(=O)c2ccc(F)cc2)CC1 (stereo not drawn)	-5	-2	-6	68*
O=C(Nc1ccc(F)cc1)N[C@@H]1CC[C@@H](CCn2cc(C3(O)CCCC3)nn2)O[C@@H]1CO	/	/	-1	/
O=C(COc1ccccc1)N/N=C/c1sc(=O)n(Cc2cccc(C(=O)O)c2)c1Cl	-16	-1	3	-7
Cc1ccc(NC(=O)CN(C)C(=O)COc2cccc3ccc(C)nc23)cc1	-6	0	/	71*
O=S(=O)(c1ccccc1)N1CCN=C1SCc1ccc(Cl)c(Cl)c1	-4	-1	-10	-4
CO[C@@H](CN(C)S(=O)(=O)c1ccc(Cl)cc1)[C@@H](C)CN(Cc1ccccc1Cl)[C@@H](C)CO	/	/	-5	/
COc1ccc(S(=O)(=O)Nc2ccc3c(c2)C(=O)N([C@@H](C)CO)C[C@H](C)[C@@H](CN(C)C(=O)Cc2ccccc2)OCCCC[C@@H](C)O3)cc1	/	/	8	/
FC(F)Oc1ccc(NC(=S)NCc2nc3ccccc3[nH]2)cc1	1	-2	10	41*
O=S(=O)(N[C@@H]1CC[C@@H](CCn2cc(C3CC3)nn2)O[C@H]1CO)c1ccc(F)cc1	/	/	8	/
Cc1ccc(C(=O)Nc2nnc(-c3ccco3)o2)cc1	-3	0	29	1
CC(=O)Nc1sc(N/N=C/c2ccc(O)cc2)nc1-c1ccc(C)cc1	-6	0	1	-1
S=C(Nc1ccc2nsnc2c1)NC1CCCCC1	-2	-1	25*	-4
COc1ccc(NC(=O)c2cc([N+](=O)[O-])ccc2NC(=O)CNCc2ccccn2)c(OC)c1	-6	-1	46*	4
COc1ccc(S(=O)(=O)Nc2ccc3c(c2)C(=O)N([C@@H](C)CO)C[C@H](C)[C@@H](CN(C)S(=O)(=O)c2cccs2)OCCCC[C@H](C)O3)cc1	/	/	4	/
COc1ccc(Cl)cc1C(=O)NNC(=O)CNC(=O)c1ccc(C)s1	-10	1	-2	54*
CC(=O)Nc1ccc(Oc2nc(-c3ccccn3)nc3ccccc23)cc1	-5	0	58*	-2
C[C@@H]1CCCCO[C@@H](CN(C)C(=O)CCCN(C)C)[C@H](C)CN([C@@H](C)CO)C(=O)c2cc(NS(=O)(=O)c3cn(C)cn3)ccc2O1	/	/	6	/
C[C@@H]1CN([C@H](C)CO)C(=O)c2cccc(NC(=O)Nc3ccc(C(F)(F)F)cc3)c2O[C@@H]1CN(C)S(=O)(=O)c1cccs1	/	/	-5	/
CCOC(=O)c1cc2c(=O)n3ccccc3nc2n(Cc2ccc(Cl)cc2)c1=N	+	-3	1	-3
Cc1ccc(C(C)C)c(OC/C(O)=C(\C#N)c2nc3ccccc3[nH]2)c1	-5	0	-8	63*
COc1ccc(-n2nc(C(=O)NCC(=O)N3CCN(c4cccc(Cl)c4)CC3)c3ccccc3c2=O)c(OC)c1	-7	-1	23	/
Cc1cc(C)c2c(=O)[nH]c(SCC(=O)Nc3ccccc3)nc2n1	/	0	-4	/
Cc1c(Nc2c3ccccc3nc3ccccc23)c(=O)n(-c2ccccc2)n1C	165*	1	-8	-3
NC(=S)N/N=C/c1ccccc1O	0	-1	73*	-1
SMILES	CaV13 ICDI inh	CAL PDZ FP-1	ARNT TACC3 PPI	CAL PDZ FP-2
CCCC#Cc1ccc2c(c1)O[C@H](CN(C)C(=O)CN(C)C)[C@@H](C)CN([C@@H](C)CO)S2(=O)=O	/	/	2	/
O=C1NCCCC1C(=O)N/N=C/c1cc([N+](=O)[O-])ccc1O (stereo not drawn)	-14	2	70*	9
O=C(Cn1nc(Cc2cccnc2)c2ccccc2c1=O)Nc1cc(F)ccc1F	-6	-1	-9	66*
CC(C)C#Cc1cnc2c(c1)C(=O)N([C@@H](C)CO)C[C@H](C)[C@H](CN(C)C(=O)Nc1cccc(F)c1)O2	/	/	11	/
CCOCCn1c(=O)c2c(nc3n2CCN3c2ccc(C)cc2)n(C)c1=O	-1	0	7	77*
CCOC(=O)C(/C=N/c1cc(C)nn1-c1ccccc1)=C(\C)O	-3	-2	-1	61*
O=C(NC1CCCC1)N1CCCCN2[C@H](C1)[C@H](c1ccc(/C=C/c3ccccc3)cc1)[C@@H]2CO	/	/	18	/
CC(OC(=O)c1ccc(Cl)c([N+](=O)[O-])c1)C(=O)N1CCN(Cc2ccccc2)CC1 (stereo not drawn)	-4	0	7	147*
O=C(NCC(c1ccco1)N1CCN(c2ccccc2)CC1)C(=O)NC1CCCCC1 (stereo not drawn)	-3	0	-1	36*
O=C(Nc1ccc(N2CCN(C(=O)c3ccco3)CC2)cc1)c1cc(Br)ccc1Cl	-6	-1	4	49*
